Drawing on ChEMBL document CHEMBL4513216, “Probing the Open Global Health Chemical Diversity Library for Multistage-Active Starting Points for Next-Generation Antimalarials” (ACS Infect Dis, 2020), this text covers cytotoxicity for 96 compounds.

The series is described as follows: Toxicity liver stage against HepG2, at 10uM. More on the design: test concentration 10 uM, cell line HepG2-A16-CD81EGFP. It counts as cell-based. As to conditions: human, HepG2-A16-CD81EGFP cells; read-out: INHIBITION
In a few lines: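 Uninfected HepG2-A16-CD81EGFP cells, 3 × 10^3 per well, 1536-well, plated on prespotted compound at 10 μM final, parasite-free screening media added to match infected plates; puromycin 10 μM positive, DMSO 0.5% negative; run in parallel with 48 h PbLuc assay at 37 °C, 5% CO2; viability by CellTiter-Glo luminescence, normalized to controls.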
Consider `O=C(c1ccccc1Cl)N1CCN(CCc2ccccn2)CC1`, for which the cytotoxicity at 10 µM stood at 5.75%.

For the compound `Cc1ccnc(NC(=O)CCNC(=O)c2ccccc2Cl)c1`, the cytotoxicity at 10 µM was -2.66%.

On to `COc1coc(C(=O)Nc2nc(-c3ccccn3)cs2)cc1=O`, for which the cytotoxicity at 10 µM was 7.31%.

In the case of `Cc1c(C2SCC(=O)Nc3c2c(O)nn3C2CCCCC2)cnn1C` (stereo unspecified), the cytotoxicity at 10 µM is 0.618%.

As to `COc1ccc2c(ccn2CCC(=O)Nc2nc[nH]n2)c1`, the cytotoxicity at 10 µM was -12.6%.

With `COc1cccc(OC)c1C(=O)NCC(c1cccn1C)N1CCCC1` (stereo unspecified), the cytotoxicity at 10 µM amounted to 6.89%.

Regarding `CCc1ccccc1NC(=O)C1CN(C(C)=O)C1`, the cytotoxicity at 10 µM was 8.49%.

For the compound `Cc1cccc(CS(=O)(=O)NCc2nn(C)c3c2COCC3)c1`, the cytotoxicity at 10 µM was -3.02%.

Take `COC(CNC(=O)c1cn(C)nn1)c1ccccc1C` (stereo unspecified): the cytotoxicity at 10 µM is -14.5%.

`COCC1c2c(cnn2C)CCN1C(=O)c1ccc2c(c1)OCO2` (stereo unspecified): the cytotoxicity at 10 µM is 3.74%.

On to `c1cc(CNCC2Cn3nncc3CO2)ccn1` (stereo unspecified), for which the cytotoxicity at 10 µM was 6.62%.

`O=c1cc(CN2CCCC2)nc2n1CCCN(Cc1ccsc1)C2`: the cytotoxicity at 10 µM is -6.44%.

In the case of `CCN(Cc1nonc1C)C(=O)c1cc(C(F)(F)F)nn1C`, the cytotoxicity at 10 µM was 2.06%.

As for `COc1ccc(C(C)NC(=O)c2nn(C)c(C)c2Br)cc1` (stereo unspecified), the cytotoxicity at 10 µM was 9.18%.

As to `Cc1nn(C)c2c(N3CCN(C(=O)C4CCCO4)CC3)ncnc12` (stereo unspecified), the cytotoxicity at 10 µM was found to be 6.42%.

Turning to `O=S(=O)(c1ccc(N2CCCCC2)c2nonc12)N1CCCCC1`, the cytotoxicity at 10 µM is 6.74%.

As for `O=C1CNc2ncnc(N3CCN(Cc4ccccc4)CC3)c2N1`, the cytotoxicity at 10 µM was 9.76%.

`Clc1ccc2[nH]c3c(c2c1)CCCC3c1nn[nH]n1` (stereo unspecified): the cytotoxicity at 10 µM was -4.13%.

Regarding `CN1CCc2nc(C3CCCN(S(=O)(=O)c4ccccc4)C3)ncc2C1` (stereo unspecified), the cytotoxicity at 10 µM came out at 2.67%.

Turning to `CC(C)(C)C(=O)NCCc1cc(N2CCOCC2)nc(NC2CC2)n1`, the cytotoxicity at 10 µM turned out to be 6.68%.

With `CC(C)Nc1nc(O)cc(C(C)n2ncc3ccccc3c2=O)n1` (stereo unspecified), the cytotoxicity at 10 µM stood at 2.81%.

With `Cc1ccc(S(=O)(=O)N2CCN(CCCO)CC2)s1`, the cytotoxicity at 10 µM was -9.12%.

On to `CCN1CCCCC1C(=O)N1CCN(C(=O)OC)CC1` (stereo unspecified), for which the cytotoxicity at 10 µM was -4.81%.

In the case of `CN(Cc1nc2ccccc2[nH]1)C(=O)C(C)(C)n1cc(Cl)cn1`, the cytotoxicity at 10 µM stood at 6.16%.

`O=C(CCc1ccc(Cl)s1)N1CCCC(N2CCNC2=O)C1` (stereo unspecified): the cytotoxicity at 10 µM was 1.09%.

As for `Cc1cc(C)n(CCC(=O)N2CCCC(n3nc(C)nc3C)C2)n1` (stereo unspecified), the cytotoxicity at 10 µM was -5.61%.

With `CCOc1cc(CNC(=O)NCc2nc(C)c(C)s2)ccn1`, the cytotoxicity at 10 µM is -2.49%.

Turning to `O=S1(=O)CCC(n2cc(CNCC3(c4ccccc4)CC3)cn2)C1` (stereo unspecified), the cytotoxicity at 10 µM was 16.5%.

Take `COCc1ccccc1C(=O)N1CCn2c(nnc2C(C)C)C1`: the cytotoxicity at 10 µM is 2.91%.

In the case of `O=C(O)CC1CN(S(=O)(=O)c2cccc(F)c2)c2ccccc21` (stereo unspecified), the cytotoxicity at 10 µM is -4.17%.

On to `O=C(c1cnccn1)N1CCC(CN2CCOCC2)CC1`, for which the cytotoxicity at 10 µM was found to be 4.55%.

With `CNC(=O)C(C)S(=O)(=O)Cc1csc(-c2cccs2)n1` (stereo unspecified), the cytotoxicity at 10 µM is -11.9%.

`CNC(=O)C1CCCN(C(=O)NCCC2Cc3ccccc3C2)C1` (stereo unspecified): the cytotoxicity at 10 µM is 15.4%.

As to `O=C(NCC1CCC2(CC1)OCCO2)c1cccc(-n2cccn2)c1`, the cytotoxicity at 10 µM was determined as 0.477%.

Consider `O=C(COc1ccccc1C(F)(F)F)NCCNC(=O)c1ccccc1`, for which the cytotoxicity at 10 µM was -9.53%.

Take `CC(C)N(CC1CCCN(CC(N)=O)C1)C(=O)OC(C)(C)C` (stereo unspecified): the cytotoxicity at 10 µM is -5.66%.

Take `Cc1nc(CNC(=O)c2oc3ccccc3c2CN(C)C)oc1C`: the cytotoxicity at 10 µM came to 9.46%.

In the case of `O=C(Nc1cccnc1)N1CCC(n2ccc(C(F)(F)F)n2)CC1`, the cytotoxicity at 10 µM is -6.08%.

As for `CCc1noc(C(C)N2CCC(NC(=O)c3ccc(C)s3)CC2)n1` (stereo unspecified), the cytotoxicity at 10 µM is -9.9%.

As for `CCN(C(=O)COC)C(c1cccnc1)c1cc(C)cc(C)c1` (stereo unspecified), the cytotoxicity at 10 µM is -20.9%.

Regarding `Cc1cc(N2CCN(CCO)CC2)nc(-c2ccncc2)n1`, the cytotoxicity at 10 µM was -1.25%.

As to `Cc1cc(F)ccc1CNCCn1cccn1`, the cytotoxicity at 10 µM is -10.2%.

With `O=C(c1cnccn1)N1CC[C@H]2C[C@@H](c3ccncn3)O[C@@H]2C1`, the cytotoxicity at 10 µM is -78.5%.

`CN1CCCC2(CCN(C(=O)c3ccncc3)C2)C1` (stereo unspecified): the cytotoxicity at 10 µM is -68.3%.

With `CCOCC1CC2(CCN(Cc3ccccn3)CC2)CO1` (stereo unspecified), the cytotoxicity at 10 µM is -0.671%.

`CCCc1cncnc1N1CCC(NCc2ccc(O)cc2)CC1`: the cytotoxicity at 10 µM was 3.8%.

On to `CCc1cnc(NCc2nc(CSC)no2)nc1`, for which the cytotoxicity at 10 µM was 7.15%.

`N#CC1(c2ccccc2)CCN(C(=O)CN2C(=O)CCNC2=O)CC1`: the cytotoxicity at 10 µM was found to be 0.172%.

As to `CCc1oc(C(=O)NC(C)Cc2cnccn2)cc1CN1CCCC1` (stereo unspecified), the cytotoxicity at 10 µM is -5.28%.

`CCN(Cc1noc(C2CCC2)n1)C(=O)c1cn2ccsc2n1`: the cytotoxicity at 10 µM amounted to 5.44%.

Regarding `CCn1cc(-c2c(C)c(C3CCOC(C)(C)C3)nc(N)c2C#N)cn1` (stereo unspecified), the cytotoxicity at 10 µM was -10.3%.

Regarding `Cc1nn(C)c2ncnc(N3CCC(O)(CN4CCCC4)CC3)c12`, the cytotoxicity at 10 µM came to 2.68%.

In the case of `CN1C(=O)C(c2ccccc2)CC12CCN(CCN)CC2` (stereo unspecified), the cytotoxicity at 10 µM was 8.67%.

In the case of `CCCc1nc(CN(CC)C(=O)c2ccc3[nH]cnc3c2)no1`, the cytotoxicity at 10 µM stood at 3.98%.

As for `COc1ccc(/C=C/CN2CCC3(CC2)CN(C)C(=O)O3)cc1`, the cytotoxicity at 10 µM was -2.11%.

`Cc1cc(CN(C)C(=O)C(c2ccccc2F)N(C)C)ccn1` (stereo unspecified): the cytotoxicity at 10 µM was 2.78%.

`CNC(=O)[C@@H]1C[C@H](n2cc(-c3ccc(Cl)cc3)nn2)CN1`: the cytotoxicity at 10 µM was 5.89%.

For `Cc1nn(C)cc1-c1ccnc(N(C)Cc2ccc(F)cc2)n1`, the cytotoxicity at 10 µM was -3.85%.

Turning to `COCCNc1cc(-c2ccccc2C(=O)O)c2cc[nH]c2n1`, the cytotoxicity at 10 µM turned out to be 2.13%.

As to `CNc1ccnc(N2C[C@@H](C)[C@](O)(C3CCC3)C2)n1`, the cytotoxicity at 10 µM was -10.1%.

Consider `CC(Cn1cccn1)n1cnc2cccc(F)c2c1=O` (stereo unspecified), for which the cytotoxicity at 10 µM was -0.288%.

Take `CN(C)c1ncnc2c1CCN(S(=O)(=O)c1ccccc1C(F)(F)F)C2`: the cytotoxicity at 10 µM came out at 21.3%.

Regarding `Cc1nc(-c2cccc(N3CCC(N4CCCC4)CC3)c2)cs1`, the cytotoxicity at 10 µM is -17.2%.

As to `COc1ccc([C@@H]2CN(Cc3cccnc3N)C[C@H]2N(C)C)cc1`, the cytotoxicity at 10 µM came out at 1.54%.

With `OC1(CN2CCCCC2)CCN(Cc2c[nH]c(CC3CCCC3)n2)C1` (stereo unspecified), the cytotoxicity at 10 µM was -13%.

For `CCCc1nnc(N2CCN(c3cccc(C)c3C)CC2)o1`, the cytotoxicity at 10 µM was determined as 9.59%.

For the compound `Cc1c(C2CCOC(C)(C)C2)nc(N)c(C#N)c1-c1ccc(O)cc1` (stereo unspecified), the cytotoxicity at 10 µM turned out to be 22.8%.

`O=C1CC(C(=O)O)C2(CCN(C(=O)NCc3ccc(Cl)cc3)CC2)N1` (stereo unspecified): the cytotoxicity at 10 µM turned out to be 7.66%.

In the case of `Cc1ncnc(NCc2cc3n(n2)CCCN(S(C)(=O)=O)C3)c1C`, the cytotoxicity at 10 µM is -8.42%.

As for `CC(=O)Nc1ccc(CNC2CC(=O)N(Cc3cccc(F)c3)C2)cc1` (stereo unspecified), the cytotoxicity at 10 µM is -6.98%.

On to `CCOCCn1nc(C)cc1C(=O)N1CC[C@](C)(O)[C@H](C)C1`, for which the cytotoxicity at 10 µM is -6.34%.

As for `Cc1nc(N)cc(C2CN(C(=O)c3ccn(C)n3)CCO2)n1` (stereo unspecified), the cytotoxicity at 10 µM came to 0.0241%.

In the case of `C=Cn1ncc(CN2C[C@@H]3CCCN3C[C@H]2CCSC)c1C`, the cytotoxicity at 10 µM was -4.12%.

Regarding `CCC(=O)N1CCN(C(=O)NCCOc2ccc3c(c2)CCC3)CC1`, the cytotoxicity at 10 µM is -7.57%.

Take `COc1ccc(OC2CCN(C(=O)c3ccc(C)[nH]c3=O)CC2)cc1`: the cytotoxicity at 10 µM is -3.22%.

As for `CCN(CC1CCOC1)C(=O)c1cccnc1N1CCOCC1` (stereo unspecified), the cytotoxicity at 10 µM is -10.8%.

Regarding `CC(NC(=O)NCCCn1ccnc1)c1ccc2c(c1)OCCCO2` (stereo unspecified), the cytotoxicity at 10 µM is -15.1%.

Regarding `CC(NC(=O)NCCCN1CCCCCC1)c1nncn1C` (stereo unspecified), the cytotoxicity at 10 µM was -7.1%.

Take `CS(=O)(=O)N1CCC(C(=O)NCCNc2ncccn2)CC1`: the cytotoxicity at 10 µM was -8.11%.

As for `CCNc1cc2c(nn1)CCN(C(=O)c1ccc3cc[nH]c3c1)C2`, the cytotoxicity at 10 µM was -6.95%.

`Cc1nn(C)c(N2CCOCC2)c1CNCc1nccs1`: the cytotoxicity at 10 µM is -6.33%.

As to `O=C(N1CCC(Nc2cccnn2)CC1)C1(c2ccc(F)cc2)CC1`, the cytotoxicity at 10 µM was -12.8%.

As for `CCn1c(C)cc(C(=O)N2CCCC(c3nc(C)no3)C2)c1C` (stereo unspecified), the cytotoxicity at 10 µM is -3.39%.

With `Cc1ccc(CN(CCCN2CCOCC2)Cc2cnn(C)c2)o1`, the cytotoxicity at 10 µM is -1.06%.

For the compound `O=C(C1=CCCC1)N1CCO[C@H]2[C@@H](Oc3ccccn3)CC[C@@H]21`, the cytotoxicity at 10 µM was 0.179%.

As to `Cc1cnc(N2C[C@H]3CCN(CC4CC4)C[C@@H]3C2)nc1`, the cytotoxicity at 10 µM was 7.55%.

Regarding `O=C(O)c1cc2c(nc1NCC1CC1)CCN(C1CCOC1)CC2` (stereo unspecified), the cytotoxicity at 10 µM turned out to be 7.83%.

For `c1ccc(COC[C@H]2CC[C@H]3[C@H](CCN3Cc3cccnc3)O2)nc1`, the cytotoxicity at 10 µM was -80.2%.

With `Cc1noc(C)c1CN1CC[C@H]2OCC[C@@]2(C(=O)N(C)C)C1`, the cytotoxicity at 10 µM is -76.5%.

Regarding `CC(C)C(=O)N1CCC2(CN(CC3CCCC3)C2)C1`, the cytotoxicity at 10 µM is 3.86%.

Consider `COCCNC(=O)C1CN(Cc2nccs2)Cc2ccnn2C1` (stereo unspecified), for which the cytotoxicity at 10 µM is -72.7%.

Consider `N#Cc1cccc(CN2CC[C@@H]3[C@@H]2CC(=O)N3Cc2ccncc2)c1`, for which the cytotoxicity at 10 µM is -73.7%.

Consider `Cc1noc(C)c1CN1CCO[C@H]2CNC[C@H]21`, for which the cytotoxicity at 10 µM came to 5.4%.

For `Cc1noc([C@@H]2C[C@H]3OCC[C@H]3N(S(=O)(=O)c3cccnc3)C2)n1`, the cytotoxicity at 10 µM is -12.5%.

As to `O=C(COC1CCCC1)N1C[C@@H]2CN(Cc3ccoc3)CCO[C@@H]2C1`, the cytotoxicity at 10 µM came to 4.65%.

As to `CCCS(=O)(=O)N1CCN(CCOC)c2nc(C)ccc2C1`, the cytotoxicity at 10 µM amounted to 8.07%.
